The nature of assay [1]: Chemoprevention index, ratio of IC50 for mouse Hepa-1c1c7 cells to drug level required to double specific quinone reductase activity in mouse Hepa-1c1c7 cells. Format: functional. The procedure, abridged:
(§1)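 Hepa 1c1c7 cells seeded at 4000 cells/mL, grown 24 h at 37 °C under CO2, then medium changed. Compounds added in 10% DMSO, serially diluted over 0.15-20 µg/mL, and incubated a further 48 h. QR measured as NADPH-dependent, menadiol-mediated MTT reduction to formazan. Protein by crystal violet at 595 nm in duplicate plates. Specific activity expressed relative to solvent control. CD = concentration giving 2-fold activity, CQ = 4-fold. CI = IC50/CD or IC50/CQ.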

Assay [2] can be described thus: Growth inhibition of mouse Hepa-1c1c7 cells by crystal violet staining. The assay is classed as cell-based. The settings on record: Mus musculus, Hepa-1c1c7. An outline of the steps:
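Hepa 1c1c7 cells seeded at 4000 cells/mL and grown 24 h at 37 °C, then medium changed. Compounds added in 10% DMSO, serially diluted over 0.15-20 µg/mL, and exposed 48 h. Viability read by crystal violet staining at 595 nm. IC50 taken as the half-maximal inhibitory concentration of cell viability.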

Assay [3] is described as follows: Chemoprevention index, ratio of IC50 for mouse Hepa-1c1c7 cells to drug level required to induce 4-fold increase in quinone reductase activity in mouse Hepa-1c1c7 cells. The assay is classed as functional. The procedure, abridged:
as §1

The test system of assay [4] is Mus musculus. Briefly: Induction of quinone reductase activity in BALB/c mouse stomach at 2.5 mg/0.2 ml/day administered intragastrically for 3 consecutive day. Format: functional, organism-based. An outline of the steps:
(§2)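 BALB/c mice, n = 3, dosed intragastrically for 3 consecutive days at 2.5 mg per mouse per day in 0.2 mL sesame oil. Quinone reductase activity was then assessed in liver, lung, colon, stomach and mammary gland tissue, and the change in activity is reported for each organ.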

Assay [5] deals with Mus musculus. In words: Induction of quinone reductase activity in BALB/c mouse mammary gland at 2.5 mg/0.2 ml/day administered intragastrically for 3 consecutive day. The assay is classed as functional, organism-based. An outline of the steps: as §2
For assay [6], the system named is Mus musculus. In words: Induction of quinone reductase activity in BALB/c mouse colon at 2.5 mg/0.2 ml/day administered intragastrically for 3 consecutive day. Format: functional, organism-based. The procedure, abridged:
as §2

The test system of assay [7] is Mus musculus. In words: Induction of quinone reductase activity in BALB/c mouse lung at 2.5 mg/0.2 ml/day administered intragastrically for 3 consecutive day. The assay is classed as functional, organism-based. An outline of the steps:
as §2

In assay [8] the test system is Mus musculus. Briefly: Induction of quinone reductase activity in BALB/c mouse liver at 2.5 mg/0.2 ml/day administered intragastrically for 3 consecutive day. Format: functional, organism-based. An outline of the steps: as §2

Here are results for 8 compounds from ChEMBL document CHEMBL1148136, “Induction of quinone reductase by withanolides” (J Nat Prod, 2002).

pIC50: −log10 of the molar value. The source made the active and inactive calls. The calls are words filed in the database; no cut-off is given here.

The term pIC50 denotes −log10 of the IC50, conventionally taken in molar units. Low readings indicate a large IC50, high ones a small IC50. For `CC(=O)O[C@H]1C=CC(=O)[C@]2(C)[C@H]3CC[C@]45C(O)O[C@@](C)([C@H]6C[C@H](C)[C@@H](C)C(=O)O6)[C@H]4CC[C@H]5[C@@H]3C[C@H]3O[C@]132` (stereo partly drawn), the Ratio in assay [1] and in assay [3] was greater than 1.4 each time. The same compound showed a pIC50 in assay [2] of 6.41.

For `CC1=C(C)[C@]2(OC1=O)C(=O)C(C)=C1CC[C@H]3[C@@H]4C[C@H]5O[C@]56CC=CC(=O)[C@]6(C)[C@H]4C[C@@]2(O)[C@]13C` [JABOROSALACTONE 1], the Ratio in assay [1] was 28.9; in assay [3], 6.3. The same compound showed a pIC50 in assay [2] of 5.09.

As to `CC1=C(CO)C(=O)O[C@@H]([C@@H](C)[C@H]2CC[C@H]3[C@@H]4C[C@H]5O[C@]56CC=CC(=O)[C@]6(C)[C@H]4CC[C@]23C)C1` [JABOROSALACTONE A], the Ratio is given as 6.3 in assay [1] and 2.7 in assay [3]. Also, in assay [2], the pIC50 was 5.74.

On to `CC1=C(CO)C(=O)O[C@@H]([C@@H](C)[C@H]2CC[C@H]3[C@@H]4C[C@@H](O)C5=CC=CC(=O)[C@]5(C)[C@H]4CC[C@]23C)C1` [JABOROSALACTONE B], for which the Ratio in assay [1] is 11.1; in assay [3], 26.9. In assay [2], this compound gave a pIC50 of 4.41.

Regarding `CC1=C(C)[C@]2(OC1=O)[C@H](O)[C@@H](C)[C@]1(O)CC[C@H]3[C@@H]4CC=C5CC=CC(=O)[C@]5(C)[C@H]4C[C@@]2(O)[C@@]31C` [JABOROSALACTONE P], the result with Mus musculus [4], with Mus musculus [5], with Mus musculus [6], in the assay with Mus musculus [7] and in the assay on Mus musculus [8] was inactive. In addition, in assay [1], the Ratio is greater than 57. The compound also had a pIC50 in assay [2] of less than 4.37.

Take `C[C@@H](c1ccc2c(c1)CC[C@H]1[C@H]2[C@@H]2O[C@@H]2[C@@]2(O)CC=CC(=O)[C@]12C)C1C[C@]2(C)O[C@]2(C)[C@H](O)O1` (stereo partly drawn) [NICANDRENONE]: the Ratio in assay [1] was determined as 4.1; in assay [3], 1.1. The same compound had a pIC50 in assay [2] of 4.37.

Take `CC1=C(C)[C@H]([C@H]2O[C@@]3(O)C[C@H]4[C@@H](C[C@H]5O[C@]56CC=CC(=O)[C@]46C)[C@@H]4CC[C@@](O)([C@@H]2C)[C@]43C)OC1=O` [TRECHONOLIDE A]: the Ratio is on record as 28.7 in assay [1] and 6.1 in assay [3]. The compound also gave a pIC50 in assay [2] of 5.11.

With `C[C@H]1C[C@H]([C@](C)(O)[C@H]2[C@@H](O)C[C@H]3[C@@H]4C[C@H]5O[C@]56[C@@H](O)C=CC(=O)[C@]6(C)[C@H]4CC[C@]23C)OC(=O)[C@@H]1C` [WITHAPHYSACARPIN], the Ratio was determined as 11.1 in assay [1] and 2.5 in assay [3]. This compound gave a pIC50 in assay [2] of 5.32.
